Data reported in publication PMC10449099 (The Journal of Pharmacology and Experimental Therapeutics, 2023).

Legend:
[1] = target: Kir6.1[D338E] (Homo sapiens, UniProt O60706+Q15842, D338E); assay: DiBAC4; format: cell-based; conditions: basal activity without KCO; printed hKir6.1[G338E]
[2] = system: cardiac function; conditions: ref Humphrey et al., 1996; cited from earlier work
[3] = system: hSUR2B mutations (A478V, R1154Q, indel1055); assay: DiBAC4; format: cell-based, human; conditions: for reversal of mutation-caused hyperpolarization by inhibitor: basal activity without KCO, hSUR2B A478V, R1154Q, indel1055
Method in brief: (§1)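 Stable landing-pad HEK293 lines expressing hKir6.1/hSUR2B mutants were induced with doxycycline (4 μg/ml) and grown 1 day on poly-L-lysine. Cells were washed in low-K buffer (1 mM KCl, HEPES, pH 7.4), then incubated ≥30 min with 3 μM DiBAC4(3) plus blocker (glibenclamide, repaglinide or PNU37883A), without opener. Cells were segmented by red fluorescence, background-subtracted and mean-intensity averaged over duplicate images.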

[4] = target: hKir6.1[A46V] (Homo sapiens, UniProt O60706+Q15842, A46V); assay: DiBAC4; format: cell-based; conditions: basal activity without KCO
Sequence of hKir6.1[A46V] (Q15842 whole entry A46V): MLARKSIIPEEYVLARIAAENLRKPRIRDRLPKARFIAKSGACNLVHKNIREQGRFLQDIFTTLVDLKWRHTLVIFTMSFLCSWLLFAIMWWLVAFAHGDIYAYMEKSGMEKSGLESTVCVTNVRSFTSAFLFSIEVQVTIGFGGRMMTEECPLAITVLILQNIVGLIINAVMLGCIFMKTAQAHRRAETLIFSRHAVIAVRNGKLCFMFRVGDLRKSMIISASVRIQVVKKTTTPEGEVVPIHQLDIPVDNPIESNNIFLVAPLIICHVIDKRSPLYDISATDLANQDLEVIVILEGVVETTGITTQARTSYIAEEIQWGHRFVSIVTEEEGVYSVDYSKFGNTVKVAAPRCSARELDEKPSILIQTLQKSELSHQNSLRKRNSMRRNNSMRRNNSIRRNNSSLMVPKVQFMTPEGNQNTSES
Sequence of hKir6.1[A46V] (O60706 1-1549 isoform O60706-2, stated change not applied): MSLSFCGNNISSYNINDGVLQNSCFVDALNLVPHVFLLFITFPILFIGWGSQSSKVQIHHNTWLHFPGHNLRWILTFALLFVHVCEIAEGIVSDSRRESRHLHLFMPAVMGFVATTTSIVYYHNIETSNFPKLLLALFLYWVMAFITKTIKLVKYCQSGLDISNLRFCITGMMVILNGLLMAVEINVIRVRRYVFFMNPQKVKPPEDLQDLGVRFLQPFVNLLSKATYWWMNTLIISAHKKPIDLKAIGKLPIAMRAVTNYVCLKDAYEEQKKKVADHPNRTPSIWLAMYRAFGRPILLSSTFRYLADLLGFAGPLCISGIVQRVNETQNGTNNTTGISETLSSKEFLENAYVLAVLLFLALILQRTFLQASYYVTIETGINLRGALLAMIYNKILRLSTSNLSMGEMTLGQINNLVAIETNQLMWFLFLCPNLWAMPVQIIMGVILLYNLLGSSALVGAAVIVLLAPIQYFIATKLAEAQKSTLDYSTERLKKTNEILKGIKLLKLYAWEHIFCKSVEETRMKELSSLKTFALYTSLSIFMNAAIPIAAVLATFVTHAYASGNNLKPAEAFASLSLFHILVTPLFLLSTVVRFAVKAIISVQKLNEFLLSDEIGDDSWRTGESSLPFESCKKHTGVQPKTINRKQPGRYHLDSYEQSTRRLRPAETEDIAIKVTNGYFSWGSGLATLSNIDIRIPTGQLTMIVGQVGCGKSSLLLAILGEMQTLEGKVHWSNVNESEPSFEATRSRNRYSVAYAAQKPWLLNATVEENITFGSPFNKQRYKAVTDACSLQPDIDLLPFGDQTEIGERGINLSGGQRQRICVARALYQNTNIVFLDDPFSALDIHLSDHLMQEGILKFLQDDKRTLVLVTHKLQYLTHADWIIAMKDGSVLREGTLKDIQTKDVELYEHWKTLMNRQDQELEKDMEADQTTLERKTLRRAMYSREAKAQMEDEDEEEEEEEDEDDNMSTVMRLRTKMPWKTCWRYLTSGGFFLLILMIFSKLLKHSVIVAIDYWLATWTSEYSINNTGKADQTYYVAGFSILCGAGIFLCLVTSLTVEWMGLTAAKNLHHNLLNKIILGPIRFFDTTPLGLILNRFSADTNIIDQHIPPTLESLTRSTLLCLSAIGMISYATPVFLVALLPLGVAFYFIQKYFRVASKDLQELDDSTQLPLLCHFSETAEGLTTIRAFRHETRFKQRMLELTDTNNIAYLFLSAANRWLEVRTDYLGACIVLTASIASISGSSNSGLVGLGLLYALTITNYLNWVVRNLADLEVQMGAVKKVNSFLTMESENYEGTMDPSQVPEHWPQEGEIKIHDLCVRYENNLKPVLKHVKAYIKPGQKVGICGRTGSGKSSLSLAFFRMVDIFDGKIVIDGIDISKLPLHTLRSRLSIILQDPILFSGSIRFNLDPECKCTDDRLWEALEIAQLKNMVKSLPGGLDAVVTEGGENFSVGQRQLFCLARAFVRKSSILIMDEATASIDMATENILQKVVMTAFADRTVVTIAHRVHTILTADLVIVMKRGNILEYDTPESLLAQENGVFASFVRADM
Method in brief: as §1

[5] = system: hKir6.1 mutations, particularly V65M, C176S and E189K; assay: DiBAC4; format: cell-based, human; conditions: for sensitivity of mutation-caused hyperpolarization to reversal by inhibitor: basal activity without KCO, hKir6.1 mutations, particularly V65M, C176S, E189K
Method in brief: as §1

[6] = target: hKir6.1/hSUR2B[R1154Q] (Homo sapiens, UniProt O60706+Q15842, R1154Q); assay: Thallium flux assay, SUR2B[R1154Q] stable cells; format: cell-based; conditions: KCOs at presumably maximal concentrations
Sequence of hKir6.1/hSUR2B[R1154Q] (Q15842 whole entry): as the sequence (Q15842 whole entry A46V) above, with V46A counted along it
Sequence of hKir6.1/hSUR2B[R1154Q] (O60706 1-1549 isoform O60706-2 R1154Q): as the sequence (O60706 1-1549 isoform O60706-2, stated change not applied) above, with R1154Q counted along it
Method in brief: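 Doxycycline-induced stable HEK293 cells on poly-L-lysine were loaded 1 h with Fluozin-2 in HBSS. […] Ex 485/em 528 nm was read every 2 s for 2 min, with Tl+ added at 20 s. Blank-subtracted, pre-Tl-normalized traces were fit single-exponentially, giving initial rate at t=0; n = 3–4.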

[7] = target: hKir6.1[V65M]/hSUR2B (Homo sapiens, UniProt O60706+Q15842, V65M); assay: Thallium flux assay, Kir6.1[V65M] stable cells; format: cell-based; conditions: for activation of Tl influx by KCO: KCOs at presumably maximal concentrations, compared with WT
Sequence of hKir6.1[V65M]/hSUR2B (Q15842 whole entry V65M): as the sequence (Q15842 whole entry A46V) above, with V46A, V65M counted along it
Sequence of hKir6.1[V65M]/hSUR2B (O60706 1-1549 isoform O60706-2, stated change not applied): as the sequence (O60706 1-1549 isoform O60706-2, stated change not applied) above

[8] = target: T1, WT hKir6.1/hSUR2B (Homo sapiens, UniProt O60706+Q15842); format: cell-based; conditions: for activation of Tl influx by KCO: KCOs at presumably maximal concentrations
T1 sequence (Q15842 whole entry): as the sequence (Q15842 whole entry A46V) above, with V46A counted along it
T1 sequence (O60706 1-1549 isoform O60706-2): as the sequence (O60706 1-1549 isoform O60706-2, stated change not applied) above

[9] = target: T1, WT hKir6.1/hSUR2B; assay: DiBAC4; format: cell-based; conditions: WT cells
Method in brief: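 WT hKir6.1/hSUR2B and untransfected landing-pad HEK293 cells were loaded ≥30 min with 3 μM DiBAC4(3) in 1 mM K+ buffer. […] Background-subtracted mean cell fluorescence was normalized to untreated cells, n = 4–6. K conductance was estimated with a simplified Goldman-Hodgkin-Katz equation.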

[10] = target: hKir6.1[D338E]/hSUR2B (Homo sapiens, UniProt O60706+Q15842, D338E); assay: Thallium flux assay, Kir6.1[D338E] stable cells; format: cell-based
Sequence of hKir6.1[D338E]/hSUR2B (Q15842 whole entry D338E): as the sequence (Q15842 whole entry A46V) above, with V46A, D338E counted along it
Sequence of hKir6.1[D338E]/hSUR2B (O60706 1-1549 isoform O60706-2, stated change not applied): as the sequence (O60706 1-1549 isoform O60706-2, stated change not applied) above

[11] = target: hKir6.1[E189K]/hSUR2B (Homo sapiens, UniProt O60706+Q15842, E189K); assay: Thallium flux assay, Kir6.1[E189K] stable cells; format: cell-based
Sequence of hKir6.1[E189K]/hSUR2B (Q15842 whole entry E189K): as the sequence (Q15842 whole entry A46V) above, with V46A, E189K counted along it
Sequence of hKir6.1[E189K]/hSUR2B (O60706 1-1549 isoform O60706-2, stated change not applied): as the sequence (O60706 1-1549 isoform O60706-2, stated change not applied) above

[12] = system: hKir6.1/hSUR2B with hSUR2B mutations (A478V, indel1055, R1154Q, R1154W); assay: Thallium flux assay, all cell lines with hSUR2B mutations; format: cell-based, human; conditions: all hSUR2B mutant cell lines
Method in brief: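 Doxycycline-induced stable hKir6.1/hSUR2B-mutant HEK293 cells on poly-L-lysine were loaded 1 h with Fluozin-2 in HBSS. […] Ex 485/em 528 nm was read every 2 s for 2 min, with Tl+ added at 20 s. Blank-subtracted traces normalized to pre-Tl fluorescence were fit with a single exponential; initial rate was the derivative at t=0.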

[13] = target: hKir6.1[C176S]/hSUR2B (Homo sapiens, UniProt O60706+Q15842, C176S); assay: Thallium flux assay, Kir6.1[C176S] stable cells; format: cell-based
Sequence of hKir6.1[C176S]/hSUR2B (Q15842 whole entry C176S): as the sequence (Q15842 whole entry A46V) above, with V46A, C176S counted along it
Sequence of hKir6.1[C176S]/hSUR2B (O60706 1-1549 isoform O60706-2, stated change not applied): as the sequence (O60706 1-1549 isoform O60706-2, stated change not applied) above

[14] = target: hKir6.1[A46V]/hSUR2B (Homo sapiens, UniProt O60706+Q15842, A46V); assay: Thallium flux assay, Kir6.1[A46V] stable cells; format: cell-based
Sequence of hKir6.1[A46V]/hSUR2B (Q15842 whole entry A46V): as the sequence (Q15842 whole entry A46V) above
Sequence of hKir6.1[A46V]/hSUR2B (O60706 1-1549 isoform O60706-2, stated change not applied): as the sequence (O60706 1-1549 isoform O60706-2, stated change not applied) above

[15] = target: Kir6.1/SUR2B[R1154Q] mutant channels (Homo sapiens, UniProt O60706+Q15842, R1154Q); assay: Whole-cell patch-clamp, stably transfected R1154Q mutant channels; format: cell-based
Sequence of Kir6.1/SUR2B[R1154Q] mutant channels (Q15842 whole entry): as the sequence (Q15842 whole entry A46V) above, with V46A counted along it
Sequence of Kir6.1/SUR2B[R1154Q] mutant channels (O60706 1-1549 isoform O60706-2 R1154Q): as the sequence (O60706 1-1549 isoform O60706-2, stated change not applied) above, with R1154Q counted along it

[16] = system: gastric motility; conditions: ref York et al., 2020; cited from earlier work
[17] = system: SUR2[A478V] mice; conditions: ref McClenaghan et al., 2020b; cited from earlier work
[18] = target: hSUR2B[R1154W] (Homo sapiens, UniProt O60706+Q15842, R1154W); assay: DiBAC4; format: cell-based; conditions: basal activity without KCO
Sequence of hSUR2B[R1154W] (Q15842 whole entry): as the sequence (Q15842 whole entry A46V) above, with V46A counted along it
Sequence of hSUR2B[R1154W] (O60706 1-1549 isoform O60706-2 R1154W): as the sequence (O60706 1-1549 isoform O60706-2, stated change not applied) above, with R1154W counted along it
Method in brief: as §1

[19] = target: WT Kir6.1/SUR2B channels (Homo sapiens, UniProt O60706+Q15842); assay: Whole-cell patch-clamp, stably transfected WT channels; format: cell-based; conditions: Vm -60 mV
Sequence of WT Kir6.1/SUR2B channels (Q15842 whole entry): as the sequence (Q15842 whole entry A46V) above, with V46A counted along it
Sequence of WT Kir6.1/SUR2B channels (O60706 1-1549 isoform O60706-2): as the sequence (O60706 1-1549 isoform O60706-2, stated change not applied) above

[20] = most SUR2B CS mutations, basal activity

Sequence of Kir6.1[D338E] (Q15842 whole entry D338E): as the sequence (Q15842 whole entry A46V) above, with V46A, D338E counted along it
Sequence of Kir6.1[D338E] (O60706 1-1549 isoform O60706-2, stated change not applied): as the sequence (O60706 1-1549 isoform O60706-2, stated change not applied) above

C1CCC(N=C(NC23CC4CC(CC(C4)C2)C3)N2CCOCC2)CC1.Cl [PNU37883A]
sensitivity of mutation-caused hyperpolarization to reversal by inhibitor [1]: uniquely insensitive | effects on cardiac function [2]: Fatal effects | reversal of mutation-caused hyperpolarization by inhibitor [3]: readily reversed | reversal of mutation-caused hyperpolarization by inhibitor [4]: readily reversed | inhibition of basal Kir6.1 mutation activities, comparison ([5]; at saturating doses): more effective than glibenclamide or repaglinide | sensitivity of mutation-caused hyperpolarization to reversal by inhibitor [5]: very poorly sensitive

CC1(C)Oc2ccc(C#N)cc2C(N2CCCC2=O)C1O (centres unmarked) [cromakalim]
activation of Tl influx by KCO [6]: not activated | activation of Tl influx by KCO ([7]; hKir6.1[V65M]): enhanced activation | activation of Tl influx by KCO ([8]; WT): activated

CC1=NS(=O)(=O)c2cc(Cl)ccc2N1 [diazoxide]
activation of Tl influx by KCO [6]: not activated | concentrations generating clear KATP-dependent hyperpolarization signals ([9]; 1 mM [K+]o): above 1 μM | effect on membrane potential (DiBAC4(3) fluorescence) ([9]; 1 mM [K+]o): dose-dependently hyperpolarized | activation of Tl influx by KCO ([7]; hKir6.1[V65M]): measurable activation | activation of Tl influx by KCO ([8]; WT): no effect

C=C[C@@]1(C)CC(=O)[C@]2(O)[C@@]3(C)[C@@H](O)CCC(C)(C)[C@@H]3[C@H](O)[C@H](OC(C)=O)[C@@]2(C)O1 [forskolin]
Tl-influx rate with forskolin ([10]; hKir6.1[D338E], 10 μM forskolin): increased | Tl-influx rate with forskolin ([11]; hKir6.1[E189K], 10 μM forskolin): increased | effect of forskolin on membrane potential (DiBAC4(3)) ([9]; 10 μM forskolin): significant hyperpolarization | response of Tl-influx rate to forskolin ([12]; 10 μM forskolin): essentially insensitive | Tl-influx rate with forskolin ([13]; hKir6.1[C176S], 10 μM forskolin): increased | Tl-influx rate with forskolin ([7]; hKir6.1[V65M], 10 μM forskolin): increased | Tl influx signal with forskolin ([8]; WT, 10 μM forskolin): failed to generate measurable

COc1ccc(Cl)cc1C(=O)NCCc1ccc(S(=O)(=O)NC(=O)NC2CCCCC2)cc1 [glibenclamide]
Hill coefficient, glibenclamide inhibition ([10]; Kir6.1[D338E], 100 μM pinacidil, fit with eq. 4): 1.5 ± 0.4 | Hill coefficient, glibenclamide inhibition ([14]; 100 μM pinacidil, fit with eq. 4): 1.9 ± 0.3 | glibenclamide sensitivity (IPin+Glib/IPin) compared with WT ([15]; pinacidil-activated current): markedly reduced | effect on gastric motility [16]: restored gastric motility | effect on CS-associated cardiovascular abnormalities [17]: reversed CS-associated cardiovascular abnormalities | Hill coefficient, glibenclamide inhibition ([11]; Kir6.1[E189K], 100 μM pinacidil, fit with eq. 4): 1.0 ± 0.2 | reversal of mutation-caused hyperpolarization by inhibitor [3]: readily reversed | glibenclamide concentration that effectively blocked basal activity [3, 20]: 100 to 300 nM | glibenclamide concentration that markedly inhibited ([3]; most SUR2 CS mutations): < 100 nM | Hill coefficient, glibenclamide inhibition ([13]; Kir6.1[C176S], 100 μM pinacidil, fit with eq. 4): 1.1 ± 0.5 | Hill coefficient, glibenclamide inhibition ([7]; Kir6.1[V65M], 100 μM pinacidil, fit with eq. 4): 1.8 ± 0.8 | reversal of mutation-caused hyperpolarization by inhibitor [4]: readily reversed | Hill coefficient, glibenclamide inhibition ([8]; WT, 100 μM pinacidil, fit with eq. 4): 2.9 ± 6.0 | sensitivity of mutation-caused hyperpolarization to reversal by inhibitor [5]: very poorly sensitive | sensitivity of mutation-caused hyperpolarization to reversal by inhibitor [18]: uniquely insensitive

O=C(NCCO[N+](=O)[O-])c1cccnc1 [nicorandil]
activation of Tl influx by KCO [6]: not activated | activation of Tl influx by KCO ([7]; hKir6.1[V65M]): measurable activation | activation of Tl influx by KCO ([8]; WT): only activated by pinacidil and cromakalim

CC(N/C(=N\C#N)Nc1ccncc1)C(C)(C)C (centres unmarked) [pinacidil]
activation of Tl influx by KCO [6]: not activated | Hill coefficient, pinacidil activation ([10]; Kir6.1[D338E], fit with eq. 3): 1.7 ± 0.1 | Hill coefficient, pinacidil activation ([14]; fit with eq. 3): 1.9 ± 0.2 | increase of whole-cell current by pinacidil (IPin/IBasal) ([15]; Vm -60 mV): ~10 fold | Hill coefficient, pinacidil activation ([11]; Kir6.1[E189K], fit with eq. 3): 1.3 ± 0.4 | DiBAC4(3) signal changes at 10 μM pinacidil ([9]; 10 μM pinacidil): almost saturated | effect on membrane potential (DiBAC4(3) fluorescence) ([9]; 1 mM [K+]o): dose-dependently hyperpolarized | potency of hyperpolarization, comparison ([9]; 1 mM [K+]o): more potent than diazoxide | share of the DiBAC4(3) signal change that occurs at <3 μM pinacidil ([9]; <3 μM pinacidil, activation of <20% of maximal WT conductance): ~80% | response of Tl-influx rate to pinacidil activation ([12]; pinacidil 100 μM): essentially insensitive | maximum channel activity with pinacidil compared with WT ([13]; Kir6.1[C176S], Tl influx dose-response): much higher | Hill coefficient, pinacidil activation ([13]; Kir6.1[C176S], fit with eq. 3): 1.2 ± 0.1 | increase of whole-cell current by pinacidil (IPin/IBasal) [19]: ~150 fold | channel activity at very high concentration of pinacidil ([7]; Kir6.1[V65M], 300 μM pinacidil): slightly decreased | Hill coefficient, pinacidil activation ([7]; Kir6.1[V65M], fit with eq. 3): 1.2 ± 0.0 | activation of Tl influx by KCO ([7]; hKir6.1[V65M]): enhanced activation | pinacidil concentration at which Tl influx activation reached maximum ([8]; WT channels): 100 µM | activation of Tl influx by KCO ([8]; WT): activated | Hill coefficient, pinacidil activation ([8]; WT, fit with eq. 3): 2.6 ± 1.0

CCOc1cc(CC(=O)N[C@@H](CC(C)C)c2ccccc2N2CCCCC2)ccc1C(=O)O [repaglinide]
reversal of mutation-caused hyperpolarization by inhibitor [3]: readily reversed | block of basal activity compared with glibenclamide [3, 20]: more effectively | reversal of mutation-caused hyperpolarization by inhibitor [4]: readily reversed | sensitivity of mutation-caused hyperpolarization to reversal by inhibitor [5]: very poorly sensitive
